Tests used:
A375 cells [1] = test: Cellular uptake by flow cytometry in A375 cells; assay type: cell-based, human; details: free cRGDfK 10 μM
In short: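 A375 cells grown in DMEM with 10% FBS and 1% penicillin/streptomycin at 37 °C, 5% CO2. Cells were exposed to untargeted or RGD-targeted PEG-IR700 conjugate for 4 h, with or without free cRGDfK (10 μM). They were then trypsinized to single cells, and cell-associated fluorescence was read by flow cytometry.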

A375 cells [2] = test: Phototoxicity and dark toxicity, Alamar Blue assay; assay type: cell-based, human; details: no irradiation, up to 1000 nM of IR700 equiv.
In short: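 A375 cells were incubated overnight at 37 °C with free IR700 or PEG-IR700 conjugates at increasing concentrations (IR700 equiv.). Cells were then washed with fresh medium and kept unirradiated, as dark controls for the 660 nm photo-irradiation arm. Viability was measured 24 h later by Alamar Blue (4 h, fluorescence Ex 540/Em 590 nm); N = 4.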

Compound | effect of free peptide on uptake of RGD-8PEG-IR700 (A375 cells [1]) | cytotoxicity in dark (A375 cells [2])
N=C(N)NCCC[C@@H]1NC(=O)[C@H](CCCCN)NC(=O)[C@@H](Cc2ccccc2)NC(=O)[C@H](CC(=O)O)NC(=O)CNC1=O [cRGDfK] | dramatically reduce the uptake | –
C[Si](C)(CCC[N+](CCCS(=O)(=O)[O-])(CCCS(=O)(=O)[O-])CCCS(=O)(=O)[O-])O[Si]1(O[Si](C)(C)CCC[N+](CCCS(=O)(=O)[O-])(CCCS(=O)(=O)[O-])CCCS(=O)(=O)[O-])n2c3c4ccccc4c2N=C2N=C(N=c4c5ccccc5c(n41)=NC1=NC(=N3)c3ccccc31)c1cccc(OCCCOC(=O)NCCCCCC(=O)ON3C(=O)CCC3=O)c12.[Na+].[Na+].[Na+].[Na+] (centres unmarked) [IR700, IRDye 700DX] | – | no dark toxicity
